≈ marks a conversion by molar mass, not a printed value. Calls of active or inactive are those of the source. The calls are words filed in the database; no cut-off is given here.
Columns and labels:
[1] = tested on: Mycobacterium tuberculosis; experiment: Antitubercular activity against Mycobacterium tuberculosis H37Rv mc2 6230 measured after 10 days by liquid broth microdilution assay; assay type: functional; conditions: H37Rv mc2 6230, 240 h, time 10 day
How it was run: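 Broth microdilution in 7H9 with glycerol, ADS and 0.05% tyloxapol, supplemented with L-methionine, L-leucine (50 mg L−1 each), L-arginine (200 mg L−1) and D-pantothenate (24 mg L−1). Inoculum was diluted to OD600 0.005 (1.0 × 10^6 CFU ml−1) and added to two-fold serial dilutions. After 10 days at 37 °C, MIC was the lowest concentration without visible turbidity.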

[2] = tested on: Mycobacterium tuberculosis; experiment: Antitubercular activity against Mycobacterium tuberculosis H37Ra measured after 10 days by liquid broth microdilution assay; assay type: functional; conditions: 240 h, time 10 day
How it was run: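 Broth microdilution in 7H9 with 0.2% glycerol, 0.05% Tween 80 and 10% ADS. Mid-log cultures (OD600 0.4–0.6) were diluted to OD600 0.005 (1.0 × 10^6 CFU ml−1) and added to two-fold serial compound dilutions. Plates were incubated at 37 °C for 10 days and read visually. MIC was the lowest concentration with no turbidity.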

[3] = tested on: Mycobacterium tuberculosis; experiment: Antitubercular activity against Mycobacterium tuberculosis H37Rv mc2 6230 assessed as inhibition of intracellular ATP synthesis incubated for 24 hrs by BacTiter-Glo microbial cell viability assay; assay type: functional, organism-based; conditions: H37Rv mc2 6230, 24 h
How it was run: (§1)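 Mid-log cultures were adjusted to OD600 0.05 and exposed to compounds at 37 °C for 24 h. BacTiter-Glo reagent was then added for 12 min and luminescence was read. H37Ra and BCG were grown in 7H9 with glycerol, Tween 80 and ADS. mc2 6230 was grown with tyloxapol plus methionine, leucine, arginine and pantothenate. Values are the mean of triplicates.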

[4] = tested on: Mycobacterium tuberculosis; experiment: Antitubercular activity against Mycobacterium tuberculosis H37Ra assessed as inhibition of intracellular ATP synthesis incubated for 24 hrs by BacTiter-Glo microbial cell viability assay; assay type: functional, organism-based; how it was run: as §1
[5] = Cytotoxicity against human HepG2 cells assessed as reduction in cell viability by MTT assay; assay type: toxicity, cell-based
How it was run: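 HepG2 cells in DMEM with 10% FBS, streptomycin, penicillin, 10 mM HEPES and 2 mM L-glutamine were seeded at 1 × 10^4 cells/well and incubated for 24 h (37 °C, 5% CO2). […] two-fold dilutions spanning 1000–0.48 μg ml−1 were applied. MTT (2.5 mg ml−1 in PBS) was added; formazan was dissolved in DMSO and read at 570 nm. CC50 = 50% viability loss. Triplicates.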

[6] = Selectivity index, ratio of CC50 for cytotoxicity against human HepG2 cells to MIC90 for antitubercular activity against Mycobacterium tuberculosis; assay type: toxicity, cell-based; conditions: read-out: Selectivity Index
How it was run: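 Selectivity index calculated as HepG2 MTT CC50 divided by MIC90.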

[7] = tested on: Mycobacterium tuberculosis; experiment: Bactericidal activity against Mycobacterium tuberculosis H37Rv mc2 6230 assessed as reduction in bacterial load at 4 times MIC measured after 5 days; assay type: functional, organism-based; conditions: time 5.0 day
[8] = tested on: Mycobacterium tuberculosis; experiment: Bactericidal activity against Mycobacterium tuberculosis H37Rv mc2 6230 assessed as reduction in bacterial load measured after 5 days; assay type: functional, organism-based; conditions: time 5.0 day
How it was run: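 Mid-log bacilli in supplemented 7H9 were adjusted to OD600 0.005 and exposed to a range of concentrations for 5 days at 37 °C. Cultures were 10-fold serially diluted and spotted on 7H10 agar, which was incubated for 3–4 weeks for CFU counts. MBC90 was a 90% fall from the initial inoculum. Triplicates; Student's t-test.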

| SMILES | MIC90 [1] | MIC90 [2] | IC50 [3] | IC50 [4] | CC50 [5] | selectivity ratio [6] | Activity [7] | Activity [8] |
| --- | --- | --- | --- | --- | --- | --- | --- | --- |
| NNC(=O)c1ccncc1 [ISONIAZID] | 0.06 µg/mL (≈ 0.438 µM) | 0.015 µg/mL (≈ 0.109 µM) |  |  |  |  |  |  |
| O=C(CSc1nc2c(Br)cc(C(F)(F)F)cc2s1)NC1CCCCC1 | 64 µg/mL (≈ 141 µM) | 64 µg/mL (≈ 141 µM) | 56 µg/mL (≈ 124 µM) | 25.7 µg/mL (≈ 56.7 µM) |  |  |  |  |
| O=C(CSc1nc2ccc(F)cc2s1)NC1CCCCC1 | 4 µg/mL (≈ 12.3 µM) | 16 µg/mL (≈ 49.3 µM) | 56.9 µg/mL (≈ 175 µM) | 36.5 µg/mL (≈ 113 µM) |  |  |  |  |
| CC(C)/N=c1\cc2n(-c3ccc(Cl)cc3)c3ccccc3nc-2cc1Nc1ccc(Cl)cc1 [CLOFAZIMINE] | 0.25 µg/mL (≈ 0.528 µM) | 0.25 µg/mL (≈ 0.528 µM) |  |  | 49 µg/mL (≈ 104 µM) | 223 |  |  |
| CC/C(=C(\c1ccccc1)c1ccc(OCCN(C)C)cc1)c1ccccc1 [TAMOXIFEN] |  |  |  |  | 6.15 µg/mL (≈ 16.6 µM) |  |  |  |
| Cc1cc(C)c2nc(SCC(=O)NC3CCCCC3)sc2c1 | 8 µg/mL (≈ 23.9 µM) | 8 µg/mL (≈ 23.9 µM) | 16.3 µg/mL (≈ 48.7 µM) | 16.3 µg/mL (≈ 48.7 µM) | 247 µg/mL (≈ 739 µM) | 15.4 | Active | Dose-Dependent Effect |
| C=C(C)[C@H]1Cc2c(ccc3c2O[C@@H]2COc4cc(OC)c(OC)cc4[C@@H]2C3=O)O1 [ROTENONE] | > 64 µg/mL | > 64 µg/mL |  |  |  |  |  |  |
| O=C(CSc1nc2c(Br)cc(F)cc2s1)NC1CCCCC1 | 8 µg/mL (≈ 19.8 µM) | 8 µg/mL (≈ 19.8 µM) | 14.7 µg/mL (≈ 36.4 µM) | 18.7 µg/mL (≈ 46.3 µM) | 89.4 µg/mL (≈ 222 µM) | 5.58 | Active | Dose-Dependent Effect |
| Cc1ccc2nc(SCC(=O)NC3CCCCC3)sc2c1 | 32 µg/mL (≈ 99.8 µM) | 32 µg/mL (≈ 99.8 µM) | 34.9 µg/mL (≈ 109 µM) | 14.1 µg/mL (≈ 43.9 µM) |  |  |  |  |
| O=C(CSc1nc2ccc(Cl)cc2s1)NC1CCCCC1 | 16 µg/mL (≈ 46.9 µM) | 32 µg/mL (≈ 93.9 µM) | 38.2 µg/mL (≈ 112 µM) | 48.6 µg/mL (≈ 143 µM) |  |  |  |  |
| O=C(CSc1nc2ccc(C(F)(F)F)cc2s1)NC1CCCCC1 | 64 µg/mL (≈ 171 µM) | 32 µg/mL (≈ 85.5 µM) | 51 µg/mL (≈ 136 µM) | 30.9 µg/mL (≈ 82.5 µM) |  |  |  |  |
| O=C(CSc1nc2c(Br)cc(OC(F)(F)F)cc2s1)NC1CCCCC1 | 128 µg/mL (≈ 273 µM) | 128 µg/mL (≈ 273 µM) | 35.8 µg/mL (≈ 76.3 µM) | 36.6 µg/mL (≈ 77.9 µM) |  |  |  |  |
| O=C(CSc1nc2ccc(Br)cc2s1)NC1CCCCC1 | 32 µg/mL (≈ 83 µM) | 64 µg/mL (≈ 166 µM) | 49.8 µg/mL (≈ 129 µM) | 34.4 µg/mL (≈ 89.2 µM) |  |  |  |  |
| O=C(CSc1nc2ccc(OC(F)(F)F)cc2s1)NC1CCCCC1 | 32 µg/mL (≈ 82 µM) | 64 µg/mL (≈ 164 µM) | 66.2 µg/mL (≈ 170 µM) | 23.4 µg/mL (≈ 59.9 µM) |  |  |  |  |
| CC(C)c1ccc2nc(SCC(=O)NC3CCCCC3)sc2c1 | 4 µg/mL (≈ 11.5 µM) | 4 µg/mL (≈ 11.5 µM) | 9.35 µg/mL (≈ 26.8 µM) | 9.35 µg/mL (≈ 26.8 µM) | 423 µg/mL (≈ 1210 µM) | 26.5 | Active | Dose-Dependent Effect |
| O=C(CSc1nc2ccccc2s1)NC1CCCCC1 | 64 µg/mL (≈ 209 µM) | 64 µg/mL (≈ 209 µM) | 40.6 µg/mL (≈ 133 µM) | 26.6 µg/mL (≈ 86.9 µM) |  |  |  |  |
| O=C(CSc1nc2ccccc2c(=O)[nH]1)NC1CCCCC1 | 0.5 µg/mL (≈ 1.58 µM) | 0.5 µg/mL (≈ 1.58 µM) | 2.23 µg/mL (≈ 7.01 µM) | 8.55 µg/mL (≈ 26.9 µM) | 48.8 µg/mL (≈ 154 µM) | 391 |  |  |
| O=C(CSc1nc2ccc([N+](=O)[O-])cc2s1)NC1CCCCC1 | 16 µg/mL (≈ 45.5 µM) | 16 µg/mL (≈ 45.5 µM) | 24.4 µg/mL (≈ 69.6 µM) | 36.3 µg/mL (≈ 103 µM) |  |  |  |  |
| CO[C@H]1/C=C/O[C@@]2(C)Oc3c(C)c(O)c4c(O)c(c(/C=N/N5CCN(C)CC5)c(O)c4c3C2=O)NC(=O)/C(C)=C\C=C\[C@H](C)[C@H](O)[C@@H](C)[C@@H](O)[C@@H](C)[C@H](OC(C)=O)[C@@H]1C [RIFAMPIN] | 0.03 µg/mL (≈ 0.0365 µM) | 0.015 µg/mL (≈ 0.0182 µM) |  |  |  |  |  |  |
| O=C(CSc1nc2c(ccc3ccccc32)s1)NC1CCCCC1 | 128 µg/mL (≈ 359 µM) | 128 µg/mL (≈ 359 µM) | 33 µg/mL (≈ 92.5 µM) | 36.6 µg/mL (≈ 103 µM) |  |  |  |  |

From ChEMBL document CHEMBL5532690, “Antitubercular activity of 2-mercaptobenzothiazole derivatives targeting Mycobacterium tuberculosis type II NADH dehydrogenase” (RSC Med Chem, 2024)
